Test results taken from article PMC9050161 (RSC Advances, 2020).

Key:
[1] = target: UGT2B10 (Homo sapiens, UniProt P36537); assay: Inhibition of UGT2B10; format: biochemical; conditions: PI-103 1, 10 and 100 μM
In short: (§1)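 Recombinant human UGTs screened with probe substrates: β-estradiol for UGT1A1, propofol for 1A9, and 4-methylumbelliferone for 1A3, 1A6, 1A7, 1A8, 1A10, 2B4, 2B7, 2B10, 2B15 and 2B17. Incubated at 37 °C without (control) or with test compound at 1, 10 or 100 μM. Glucuronide formation measured relative to control; triplicate.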

[2] = tested on: mice; conditions: cited from earlier work
[3] = target: T1, UGT2B7 (Homo sapiens, UniProt P16662); assay: Inhibition of UGT2B7; format: biochemical
T1 sequence (P16662 24-529): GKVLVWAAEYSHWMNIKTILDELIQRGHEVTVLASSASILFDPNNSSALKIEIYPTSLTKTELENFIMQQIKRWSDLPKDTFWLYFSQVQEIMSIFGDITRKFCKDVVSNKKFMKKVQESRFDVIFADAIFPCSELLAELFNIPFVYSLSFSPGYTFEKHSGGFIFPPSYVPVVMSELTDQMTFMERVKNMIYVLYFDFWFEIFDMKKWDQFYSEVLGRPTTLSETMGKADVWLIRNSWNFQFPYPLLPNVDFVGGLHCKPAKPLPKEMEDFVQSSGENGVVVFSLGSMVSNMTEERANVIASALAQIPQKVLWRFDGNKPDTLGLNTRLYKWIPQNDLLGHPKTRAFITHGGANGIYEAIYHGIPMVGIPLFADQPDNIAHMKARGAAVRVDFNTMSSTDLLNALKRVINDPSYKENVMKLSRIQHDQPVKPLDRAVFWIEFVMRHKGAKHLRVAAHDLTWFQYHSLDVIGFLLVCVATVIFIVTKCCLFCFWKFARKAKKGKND
In short: as §1

[4] = target: UGT1A10 (Homo sapiens, UniProt Q9HAW8); assay: Inhibition of UGT1A10; format: biochemical; conditions: PI-103 1, 10 and 100 μM
Sequence of UGT1A10 (Q9HAW8 26-530): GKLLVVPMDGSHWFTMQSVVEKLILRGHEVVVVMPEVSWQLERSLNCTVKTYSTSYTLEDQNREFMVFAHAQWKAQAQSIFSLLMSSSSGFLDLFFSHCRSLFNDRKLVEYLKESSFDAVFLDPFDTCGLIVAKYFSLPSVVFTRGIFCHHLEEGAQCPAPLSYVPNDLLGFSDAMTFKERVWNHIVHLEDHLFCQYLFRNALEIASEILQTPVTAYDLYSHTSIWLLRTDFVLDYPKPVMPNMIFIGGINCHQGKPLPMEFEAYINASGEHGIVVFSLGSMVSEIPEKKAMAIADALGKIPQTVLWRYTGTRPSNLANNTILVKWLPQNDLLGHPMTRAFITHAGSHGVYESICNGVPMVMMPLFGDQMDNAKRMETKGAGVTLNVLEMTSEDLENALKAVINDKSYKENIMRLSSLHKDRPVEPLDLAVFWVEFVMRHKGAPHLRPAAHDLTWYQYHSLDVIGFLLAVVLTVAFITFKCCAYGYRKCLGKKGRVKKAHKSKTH
In short: as §1

[5] = tested on: HeLa cells; assay: Toxicity of PI-103 in HeLa cells; format: cell-based, human; conditions: within the experimental concentrations (maximal 5 μM)
[6] = tested on: p110β; conditions: cited from earlier work

Sequence of UGT2B10 (P36537 24-528): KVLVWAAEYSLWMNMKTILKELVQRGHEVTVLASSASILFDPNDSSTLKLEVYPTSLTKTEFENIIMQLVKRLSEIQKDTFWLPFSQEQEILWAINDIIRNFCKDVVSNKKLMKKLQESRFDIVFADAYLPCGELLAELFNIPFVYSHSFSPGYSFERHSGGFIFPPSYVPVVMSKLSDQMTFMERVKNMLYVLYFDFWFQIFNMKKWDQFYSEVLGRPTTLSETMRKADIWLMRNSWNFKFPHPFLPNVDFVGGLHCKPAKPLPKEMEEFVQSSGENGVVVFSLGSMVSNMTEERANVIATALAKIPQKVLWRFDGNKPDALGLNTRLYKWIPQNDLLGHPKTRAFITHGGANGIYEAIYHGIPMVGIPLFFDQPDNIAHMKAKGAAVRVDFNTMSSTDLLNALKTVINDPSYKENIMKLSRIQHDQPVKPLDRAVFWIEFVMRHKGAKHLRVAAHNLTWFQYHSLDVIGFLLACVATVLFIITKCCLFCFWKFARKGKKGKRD

Q: Which results are given for `Oc1cccc(-c2nc(N3CCOCC3)c3oc4ncccc4c3n2)c1` [PI-103]?
A: inhibitory effect [1]: negligible; toxicity in mice [2]: little toxicity; IC50 [3]: 1590 ± 210 nM; Ki [3]: 1350 ± 150 nM; Type of inhibition ([3]; UGT2B7, 4-MU): Noncompetitive; inhibitory effect [4]: negligible; toxicity in HeLa cells [5]: no significant toxicities; IC50 [6]: 88 nM
